ChEMBL document CHEMBL3120102, “Structure-based design, synthesis and biological evaluation of novel anthra[1,2-d]imidazole-6,11-dione homologues as potential antitumor agents” (2013)

Columns and labels:
Assay type in all cases: functional
[1] = tested on: T47D; assay: Cytotoxicity against human T47D cells assessed as growth inhibition after 48 hrs by SRB assay
Summary of the method: (§1)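 NCI 60-cell-line screen, two stages. Five-dose testing at […]. Cellular protein measured by sulforhodamine B colorimetry after 48 h drug exposure. A time-zero control and drug-free plates are used to derive GI50, TGI and LC50 from dose-response curves plotted as log10 concentration per cell line.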

[2] = tested on: CAKI-1; assay: Cytotoxicity against human CAKI-1 cells assessed as growth inhibition after 48 hrs by SRB assay
Summary of the method: (§2)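 NCI 60-cell-line five-dose screen at […]. Drug exposure was 48 h, followed by sulforhodamine B protein staining. GI50, TGI and LC50 were calculated against a time-zero control and untreated plates, with dose–response curves plotted from log10 concentration.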

[3] = (§3) Cytotoxicity against human OVCAR4 cells assessed as growth inhibition after 48 hrs by SRB assay; conditions: OVCAR-4, 48 h
Summary of the method: (§4)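 NCI 60-cell-line screen, five-dose stage: each cell line exposed for 48 h to five concentrations spanning five log steps; cellular protein measured by sulforhodamine B colorimetry. A time-zero cell control and plates without drug are used to derive GI50, TGI and LC50 from log-concentration dose-response curves.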

[4] = tested on: OVCAR-4; assay: as §3; summary of the method: as §4
[5] = tested on: IGROV-1; assay: Cytotoxicity against human IGROV1 cells assessed as growth inhibition after 48 hrs by SRB assay; summary of the method: as §2
[6] = tested on: SNB-75; assay: Cytotoxicity against human SNB75 cells assessed as growth inhibition after 48 hrs by SRB assay; summary of the method: as §1
[7] = tested on: SNB-19; assay: Cytotoxicity against human SNB19 cells assessed as growth inhibition after 48 hrs by SRB assay; summary of the method: as §1
[8] = tested on: SF-539; assay: Cytotoxicity against human SF539 cells assessed as growth inhibition after 48 hrs by SRB assay; conditions: for GI50 / TGI / CC50: SF-539, 48 h; for CC50: read-out: LC50 (the source's name); summary of the method: as §4
[9] = tested on: KM12; assay: Cytotoxicity against human KM12 cells assessed as growth inhibition after 48 hrs by SRB assay; conditions: for GI50 / TGI / CC50: KM12, 48 h; for CC50: read-out: LC50 (the source's name); summary of the method: as §2
[10] = tested on: HOP-62; assay: Cytotoxicity against human HOP62 cells assessed as growth inhibition after 48 hrs by SRB assay; conditions: for GI50 / TGI: HOP-62, 48 h; summary of the method: as §2
[11] = tested on: RPMI-8226; assay: Cytotoxicity against human RPMI8226 cells assessed as growth inhibition after 48 hrs by SRB assay; summary of the method: as §4
[12] = tested on: MOLT-4; assay: Cytotoxicity against human MOLT4 cells assessed as growth inhibition after 48 hrs by SRB assay; summary of the method: as §4
[13] = tested on: CAKI-1; assay: Cytotoxicity against human CAKI-1 cells assessed as cell growth at 10 uM after 48 hrs by SRB assay; conditions: CAKI-1, 48 h, read-out: Activity

Row | SMILES | GI50 [1] [µM] | TGI [1] [µM] | growth inhibition (GI) [1] | GI50 [3] [µM] | TGI [3] [µM] | growth inhibition (GI) [4] | growth inhibition (GI) [5] | GI50 ([5]; IGROV-1, 48 h) [µM] | TGI ([5]; IGROV-1, 48 h) [µM] | growth inhibition (GI) [6] | GI50 ([6]; SNB-75, 48 h) [µM] | TGI ([6]; SNB-75, 48 h) [µM] | growth inhibition (GI) [7] | GI50 ([7]; SNB-19, 48 h) [µM] | TGI ([7]; SNB-19, 48 h) [µM] | growth inhibition (GI) [8] | GI50 [8] [µM] | TGI [8] [µM] | CC50 [8] [µM] | growth inhibition (GI) [9] | further results
1 | CN(C)CCCSc1nc2ccc3c(c2[nH]1)C(=O)c1ccccc1C3=O | 8.73 | 24.8 | Dose-dependent effect | 0.031 | 5.04 | Dose-dependent effect | Dose-dependent effect | 0.329 | 12.8 | Dose-dependent effect | < 0.01 | < 0.01 | Dose-dependent effect | 7.2 | 20.7 | Dose-dependent effect | 10.9 | 22.7 | 47.7 | Dose-dependent effect | growth inhibition (GI) [2]: Dose-dependent effect; GI50 ([2]; CAKI-1, 48 h): 0.822 µM; TGI ([2]; CAKI-1, 48 h): 11 µM; GI50 [9]: 1.96 µM; TGI [9]: 7.24 µM; CC50 [9]: 27.4 µM; growth inhibition (GI) [10]: Dose-dependent effect; GI50 [10]: 5.9 µM; TGI [10]: 21.2 µM; growth inhibition (GI) [11]: Dose-dependent effect; GI50 ([11]; RPMI-8226, 48 h): 1.25 µM; TGI ([11]; RPMI-8226, 48 h): 4.62 µM; growth inhibition (GI) [12]: Dose-dependent effect; GI50 ([12]; MOLT-4, 48 h): 2.06 µM; TGI ([12]; MOLT-4, 48 h): 6.6 µM; growth at 10 µM [13]: -14.9%
2 | O=C1c2ccccc2C(=O)c2c1ccc1[nH]c(=S)[nH]c21 | – | – | – | – | – | – | – | – | – | – | – | – | – | – | – | – | – | – | – | – | growth at 10 µM [13]: 91.2%
3 | O=C1c2ccccc2C(=O)c2c1ccc1nc(SCCN3CCCC3)[nH]c21 | 17.5 | 40.3 | Dose-dependent effect | 1.89 | 7.34 | Dose-dependent effect | Dose-dependent effect | 0.56 | 3.39 | Dose-dependent effect | 12.3 | 25.2 | Dose-dependent effect | 17.1 | 31.9 | Dose-dependent effect | 6.79 | 20.2 | 47.4 | Dose-dependent effect | LC50 [1]: 92.8 µM; LC50 (concentration killing 50% of cells) [3]: 38.9 µM; LC50 ([5]; IGROV-1, 48 h): 22.4 µM; LC50 ([6]; SNB-75, 48 h): 51.5 µM; LC50 ([7]; SNB-19, 48 h): 59.7 µM; GI50 [9]: 2.32 µM; TGI [9]: 6.16 µM; CC50 [9]: 24.4 µM; growth inhibition (GI) [10]: Dose-dependent effect; GI50 [10]: 18 µM; TGI [10]: 33.2 µM; growth inhibition (GI) [11]: Dose-dependent effect; GI50 ([11]; RPMI-8226, 48 h): 1.79 µM; LC50 (concentration causing 50% net cell kill) ([11]; RPMI-8226, 48 h): 15.4 µM; TGI ([11]; RPMI-8226, 48 h): 4.31 µM; growth inhibition (GI) [12]: Dose-dependent effect; GI50 ([12]; MOLT-4, 48 h): 1.51 µM; LC50 (50% lethal concentration) ([12]; MOLT-4, 48 h): 19.1 µM; TGI ([12]; MOLT-4, 48 h): 4.29 µM
